L major viab: reduces viability of Leishmania major promastigotes; resazurin fluorescence viability; inhibition, % at 10 µM; 9% of 200,000 active; in the data active = inhibition above about 50%;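 note: promastigotes grown with compound for 44 hours at 28 °C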
HSF1 inh: HSF1 inhibition; NIH3T3-HGL HSE-luciferase, MG132-induced, luminescence 8 h; hits give low values; 0.77% of 300,000 active; activity change, negative = inhibition, % at 7.5 µM (by protocol);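 active = more than half of replicate wells show activity change below -50%, luminescence cut by over half; inconclusive = some wells, but at most half, below -50%; inactive = no replicate well below -50%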;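 note: luciferase reports HSF-1 transcriptional activity via heat shock element; 0% = median of DMSO wells and -100% = zero luminescence signal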
HSF1 activator: increases HSF-1 driven luciferase reporter signal. NIH3T3-HGL HSF-1 luciferase reporter, MG132, 8 h; 100% = twice DMSO control signal. activation, % at 9 µM. 1.7% of 300,000 active. AID 504408;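 active = mean replicate activation of at least 50% with a set share of replicates each reaching 50%; inconclusive = only one of those two conditions met; inactive = mean below 50% and too few replicates reaching it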;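 note: 0% = median of the neutral control wells and 100% = twice that signal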
T cruzi inh: blocks replication of Trypanosoma cruzi. T. cruzi beta-gal in NIH3T3, luminescence, 90 h. inhibition, % (no concentration beside the values). 1.4% of 300,000 active. AID 1885;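 active = mean inhibition across valid replicates above about 55%, limit read from the data; inconclusive = mean below that limit but half or more replicates reach it; inactive = mean below it, under half of replicates reach it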;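 note: signal also drops with host cell toxicity which is not excluded here; 0% = plate median of DMSO wells and 100% = zero luminescence signal; higher percent means less beta-gal luminescence so fewer parasites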
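assay system = mouse NIH/3T3 fibroblasts infected with β-gal-expressing T. cruzi Tulahuen C4 | input = 5,000 NIH/3T3 host cells per well | buffer or medium = DMEM plus 2% FBS | timing = 3 h host attachment, then at least 90 h co-culture | measured by = GalScreen luminescence, 60 min | evaluation = luminescence reflecting intracellular parasite burden, expressed as percent inhibition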
Hsp70 act: switches on Hsp70 transcription; HeLa Hsp70 promoter luciferase reporter, luminescence; scaled: vehicle 0, proteasome-inhibitor control 100%; activation, % at 10 µM; 0.04% of 200,000 active;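 active = activation above the mean across all tested compounds plus 3 SD, cutoff set per campaign, cut at about 5.5% in these data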;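 note: 100% = MG132 at 30 µM as the positive control and 0% = DMSO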
An asterisk follows results filed as active; ? = inconclusive; / = no result shown. The full list was thinned out, with hits kept by preference.

SMILES	L major viab	HSF1 inh	HSF1 activator	T cruzi inh	Hsp70 act
COc1cc2nc(N(CCCN(C)C)C(=O)c3ccc(S(=O)(=O)N4CCc5ccccc54)cc3)sc2cc1OC	/	-6	-13	55*	/
CCOc1ccc(C(O)C(CN2CCOCC2)c2ccccc2)cc1 (stereo not given)	84*	-1	-5	1	0
Cc1ccc(C(C)C)c(OCc2ccc(C(=O)N/N=C/c3ccc(O)cc3O)cc2)c1	100*	-15	-22	33	-1
COc1ccc(OC)c(NC(=O)CCC(=O)Oc2ccc(C)cc2)c1	/	-5	7	-11	/
COc1ccc(CN2CCCC(C(=O)c3cccc(C(F)(F)F)c3)C2)cc1O (stereo not given)	84*	0	9	8	0
O=C(O)CCSc1nnc(SCC(=O)NCC(F)(F)F)s1	63*	3	11	-1	0
COCCNc1nnc(SC(C)C(=O)Nc2ccc(-c3nc4ccc(C)cc4s3)cc2)s1 (stereo not given)	7	-2	4	0	0
CC1=C(C(=O)OCc2ccccc2)C(c2cccnc2)c2c(n(C)c(=O)n(C)c2=O)N1 (stereo not given)	75*	-6	3	35	0
COc1ccc(C2C(C#N)=C(N)N(c3ccccc3)C3=C2C(=O)CCC3)cc1Cn1cc([N+](=O)[O-])cn1 (stereo not given)	99*	36	?	29	0
CC(C)NCCCCOc1ccccc1-c1ccccc1	98*	-5	19	-8	-1
CCOc1ccc(C(=O)OCC(=O)NCCCc2ccccc2)cc1	/	-9	5	1	/
Cc1ccccc1OCC(O)CN(Cc1ccccc1O)C1CCCCC1 (stereo not given)	91*	1	-13	22	0
CN(CC1CCCN(CCc2cccc(C(F)(F)F)c2)C1)C(=O)c1cc2ccccc2o1 (stereo not given)	/	-5	8	65*	/
O=C(NCCN1CCOCC1)c1ccc(CSCc2cccc(Cl)c2)o1	1	-3	-11	5	0
Cc1nc(C)c(Cc2ccccc2Cl)c(=O)[nH]1	8	2	3	4	0
CCOc1ccccc1-c1ccc(C(=O)NCc2ccccc2)o1	-3	2	9	-2	1
N=Nc1c(O)n(CC(=O)Nc2ccccc2)c2ccccc12	/	-7	-13	-4	/
O=C(Nc1ccc(Cl)c(C(F)(F)F)c1)[C@@H]1CC=C[C@@H]2CCN(C3CC3)C(=O)[C@@H]21	/	5	10	-26	/
COc1cc(C(=S)N2CCOCC2)ccc1OC(=O)c1cc(OC)c(OC)c(OC)c1	/	-3	9	-9	/
C(=N\Nc1nc2ccccc2[nH]1)/c1cccc2cccnc12	/	-15	-8	31	/
CSc1nsc(SCC(=O)Nc2ccccc2F)n1	/	4	9	9	/
CS(=O)(=O)c1ccc(Cl)c(NC(=O)CSc2nc3ccccc3c(=O)n2Cc2ccco2)c1	/	-4	8	26	/
Brc1cccc(-c2nnc3sc(CNCc4ccco4)cn23)c1	4	-4	2	5	0
COCCCNC(=S)Nc1cccc2ncccc12	-1	5	2	-7	0
COc1ccc(S(=O)(=O)NCC2CCCN(Cc3ccccc3C)C2)cc1 (stereo not given)	99*	-4	2	21	0
SMILES	L major viab	HSF1 inh	HSF1 activator	T cruzi inh	Hsp70 act
c1ccc2c(c1)NC1(CCCCCC1)n1c-2nc2ccccc21	28	14	34	-5	1
CCS(=O)(=O)c1ccc2oc(SCC(=O)N3CCCCC3)nc2c1	2	-9	-21	5	0
CC(C)CN(CCCNC(=O)CN1N=C(c2ccc(Cl)cc2)CCC1=O)CC(C)C	/	-3	-1	-16	/
C[C@H](NC(=O)[C@@H]1CSC2c3ccccc3C(=O)N21)C(=O)NCCc1ccccc1 (stereo not given in full)	/	29	70*	-11	/
CC(OCC(O)CN(C)Cc1nc2ccccc2c(=O)[nH]1)c1ccc(Cl)cc1 (stereo not given)	1	3	8	-20	0
CCn1cc([N+](=O)[O-])c(C(=O)Nc2nc(-c3ccc(C)c(C)c3)c(C)s2)n1	-2	39	61*	-19	0
COc1ccc(NC(=O)NCCC2=CCCCC2)cc1	2	34	72*	-11	0
Oc1c(Cl)cc(Cl)cc1/C=N/Nc1ncc(Br)cn1	96*	-3	-13	53	0
CN(C)/C=C(/C(=O)c1ccccc1)n1cncn1	-3	-11	-16	0	0
Cc1ccc2c(c1)C(O)(CC(=O)c1ccc3c(c1)OCO3)C(=O)N2 (stereo not given)	-5	-3	5	-4	2
CCC(=O)N1CCN(c2nc(-c3ccccc3)c3c(c2C#N)CCCC3)CC1	76*	2	16	26	0
Cc1ccc(NC(=O)COC(=O)CC2CCCC2)cc1Cl	-5	1	-4	2	0
O=C(Nc1ccc(F)cc1)Nc1ccc(N2CCCC2)c(S(=O)(=O)Nc2ccccc2Cl)c1	98*	2	4	19	0
